ChEMBL document CHEMBL1142242, “Indanylacetic acid derivatives carrying 4-thiazolyl-phenoxy tail groups, a new class of potent PPAR alpha/gamma/delta pan agonists: synthesis, structure-activity relationship, and in vivo efficacy” (J Med Chem, 2007)

How the values were obtained:
[1] = target: T1, Peroxisome proliferator-activated receptor delta (Homo sapiens, UniProt Q03181); experiment: Agonist activity at human PPAR delta by FRET assay; assay type: functional
T1 sequence (Q03181 whole entry): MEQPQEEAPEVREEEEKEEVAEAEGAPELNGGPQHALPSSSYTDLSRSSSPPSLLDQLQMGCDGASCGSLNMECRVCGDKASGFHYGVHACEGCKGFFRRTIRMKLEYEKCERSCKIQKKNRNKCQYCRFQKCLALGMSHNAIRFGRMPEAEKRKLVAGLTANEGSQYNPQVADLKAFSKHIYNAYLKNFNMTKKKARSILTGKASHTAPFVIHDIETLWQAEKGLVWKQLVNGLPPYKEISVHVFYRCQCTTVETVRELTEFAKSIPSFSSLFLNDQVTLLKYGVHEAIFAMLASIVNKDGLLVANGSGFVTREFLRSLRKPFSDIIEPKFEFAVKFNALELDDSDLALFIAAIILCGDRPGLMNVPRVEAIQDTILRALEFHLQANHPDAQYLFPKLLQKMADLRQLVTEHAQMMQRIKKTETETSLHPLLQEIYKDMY

[2] = target: T2, Peroxisome proliferator-activated receptor gamma (Mus musculus, UniProt P37238); experiment: Agonist activity at PPAR gamma in mouse 3T3L1 cells assessed as increase in insulin receptor by IRBA; assay type: functional, cell-based, 3T3-L1
T2 sequence (P37238 whole entry): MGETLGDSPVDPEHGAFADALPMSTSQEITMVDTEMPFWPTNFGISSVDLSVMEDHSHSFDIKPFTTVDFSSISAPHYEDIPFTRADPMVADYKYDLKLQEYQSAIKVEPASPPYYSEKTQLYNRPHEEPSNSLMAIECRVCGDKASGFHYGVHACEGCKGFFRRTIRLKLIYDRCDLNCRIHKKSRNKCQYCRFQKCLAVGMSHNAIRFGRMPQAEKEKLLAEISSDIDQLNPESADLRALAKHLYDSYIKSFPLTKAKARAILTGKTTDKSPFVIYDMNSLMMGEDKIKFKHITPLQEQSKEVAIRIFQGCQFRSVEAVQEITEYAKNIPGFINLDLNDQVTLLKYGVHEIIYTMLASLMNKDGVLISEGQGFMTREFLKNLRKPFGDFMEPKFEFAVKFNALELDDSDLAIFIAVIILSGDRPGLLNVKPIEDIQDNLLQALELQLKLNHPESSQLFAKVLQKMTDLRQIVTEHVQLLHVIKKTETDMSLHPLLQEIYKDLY

[3] = target: T3, Peroxisome proliferator-activated receptor alpha (Homo sapiens, UniProt Q07869); experiment: Agonist activity at human PPAR alpha by FRET assay; assay type: functional
T3 sequence (Q07869 whole entry): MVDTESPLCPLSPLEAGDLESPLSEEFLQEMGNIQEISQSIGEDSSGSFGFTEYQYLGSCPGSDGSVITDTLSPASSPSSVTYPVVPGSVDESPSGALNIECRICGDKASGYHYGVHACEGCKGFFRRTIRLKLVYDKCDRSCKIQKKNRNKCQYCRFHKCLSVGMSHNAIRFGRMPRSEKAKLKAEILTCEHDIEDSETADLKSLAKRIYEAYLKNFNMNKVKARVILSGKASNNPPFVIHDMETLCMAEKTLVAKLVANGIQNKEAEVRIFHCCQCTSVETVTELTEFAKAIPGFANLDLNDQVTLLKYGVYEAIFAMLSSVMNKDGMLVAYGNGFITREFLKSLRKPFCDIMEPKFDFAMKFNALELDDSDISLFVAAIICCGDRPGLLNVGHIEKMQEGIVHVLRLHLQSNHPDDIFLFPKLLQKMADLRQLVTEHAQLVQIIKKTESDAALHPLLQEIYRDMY
Summary of the method: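 Human PPARα ligand binding domain (GST-tagged) association with biotin-labeled co-activator CBP; Eu-labeled anti-GST antibody and streptavidin-APC; incubated 2 h at rt in buffer with or without compound; fluorescence read at 615 or 655 nm emission, 340 nm excitation.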

[4] = Aqueous solubility of the compound; assay type: physicochemical

SMILES: CCCc1c(OCCCOc2ccc3c(c2)CC[C@H]3CC(=O)O)ccc2c(C(F)(F)F)noc12
- EC50 [1]: 6 nM
- EC50 [2]: 42 nM
- EC50 [3]: 192 nM
- solubility [4]: < 1 µM
